Screening results from PubChem.
Only some compounds are listed: those with a hit (about 2.6% of all), similar ones and a draw of the others.
FGF22 binding = binders of human FGF22 protein, primary screen, FGF22 synaptogenesis inhibitor project, biophysical, thermal shift, single point; recombinant FGF22 thermal shift, SYPRO orange fluorescence; percent of sucrose octasulfate shift, DMSO zero; activity (Tm shift, normalised), % at 9.99 µM; 340,000 tested, 1.5% active; AID 651658, 2012;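 active = mean Tm shift, scaled 0 neutral to 100 positive control, at about 1.3% or above, every replicate too, limit read from the data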
Casp6 inh = human caspase-6 inhibitors, primary screen, biochemical, VEID-R110 fluorescence, single point, set 2; purified caspase-6, Z-VEID-R110 cleavage fluorescence; 350,000 tested, 0.53% active; AID 686996, 2013; P55212; inhibition, % at 12.5 µM;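 active = mean inhibition across replicates at least about 35%, with every replicate also reaching that limit, limit read from the data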;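 also: 0% = median of neutral control wells and 100% = no fluorescence left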
UCH37 DUB inh = inhibitors of human UCH37 deubiquitinase, primary screen, biochemical, Ub-AMC cleavage, fluorescence. 330,000 tested, 0.33% active. purified proteasome/UCH37. inhibition, % (concentration not given with the values). Ubiquitin carboxyl-terminal hydrolase isozyme L5 (Homo sapiens), Q9Y5K5;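 active = mean inhibition over replicate wells above about 20%, limit read from the data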;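 also: 0% = compound-free wells with enzyme and 100% = wells lacking proteasome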
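Signal – fluorescence, ex 355 nm, em 460 nm · System – Proteasome-bound UCH37 · Input – 0.15 nM proteasome as dispensed · Timing – 30 min preincubation with enzyme, 25 min cleavage at room temperature · Read-out basis – percent inhibition of cleavage signal versus uninhibited and no-proteasome wells · Medium – Tris-HCl pH 7.4 with ATP-MgCl2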
SIRT5 block = SIRT5 desuccinylase inhibitors, primary screen, biochemical, fluorescence imaging, single point, set 5; Purified SirT5, succinyl-peptide AMC, trypsin-coupled fluorescence; inhibition, % at 15 µM; 330,000 tested, 1.1% active; in the data active = inhibition above about 15%
NSD2 inh = NSD2 histone methyltransferase inhibitors, primary screen, biochemical, AlphaScreen, single concentration, set 2. Histone-lysine N-methyltransferase NSD2 (Homo sapiens), O96028. NSD2 peptide methylation, 120 min. inhibition, % at 12.5 µM. 310,000 tested, 0.54% active. AID 743445, 2014; in the data active = inhibition above about 50%
Target sequence (O96028 whole entry, looked up): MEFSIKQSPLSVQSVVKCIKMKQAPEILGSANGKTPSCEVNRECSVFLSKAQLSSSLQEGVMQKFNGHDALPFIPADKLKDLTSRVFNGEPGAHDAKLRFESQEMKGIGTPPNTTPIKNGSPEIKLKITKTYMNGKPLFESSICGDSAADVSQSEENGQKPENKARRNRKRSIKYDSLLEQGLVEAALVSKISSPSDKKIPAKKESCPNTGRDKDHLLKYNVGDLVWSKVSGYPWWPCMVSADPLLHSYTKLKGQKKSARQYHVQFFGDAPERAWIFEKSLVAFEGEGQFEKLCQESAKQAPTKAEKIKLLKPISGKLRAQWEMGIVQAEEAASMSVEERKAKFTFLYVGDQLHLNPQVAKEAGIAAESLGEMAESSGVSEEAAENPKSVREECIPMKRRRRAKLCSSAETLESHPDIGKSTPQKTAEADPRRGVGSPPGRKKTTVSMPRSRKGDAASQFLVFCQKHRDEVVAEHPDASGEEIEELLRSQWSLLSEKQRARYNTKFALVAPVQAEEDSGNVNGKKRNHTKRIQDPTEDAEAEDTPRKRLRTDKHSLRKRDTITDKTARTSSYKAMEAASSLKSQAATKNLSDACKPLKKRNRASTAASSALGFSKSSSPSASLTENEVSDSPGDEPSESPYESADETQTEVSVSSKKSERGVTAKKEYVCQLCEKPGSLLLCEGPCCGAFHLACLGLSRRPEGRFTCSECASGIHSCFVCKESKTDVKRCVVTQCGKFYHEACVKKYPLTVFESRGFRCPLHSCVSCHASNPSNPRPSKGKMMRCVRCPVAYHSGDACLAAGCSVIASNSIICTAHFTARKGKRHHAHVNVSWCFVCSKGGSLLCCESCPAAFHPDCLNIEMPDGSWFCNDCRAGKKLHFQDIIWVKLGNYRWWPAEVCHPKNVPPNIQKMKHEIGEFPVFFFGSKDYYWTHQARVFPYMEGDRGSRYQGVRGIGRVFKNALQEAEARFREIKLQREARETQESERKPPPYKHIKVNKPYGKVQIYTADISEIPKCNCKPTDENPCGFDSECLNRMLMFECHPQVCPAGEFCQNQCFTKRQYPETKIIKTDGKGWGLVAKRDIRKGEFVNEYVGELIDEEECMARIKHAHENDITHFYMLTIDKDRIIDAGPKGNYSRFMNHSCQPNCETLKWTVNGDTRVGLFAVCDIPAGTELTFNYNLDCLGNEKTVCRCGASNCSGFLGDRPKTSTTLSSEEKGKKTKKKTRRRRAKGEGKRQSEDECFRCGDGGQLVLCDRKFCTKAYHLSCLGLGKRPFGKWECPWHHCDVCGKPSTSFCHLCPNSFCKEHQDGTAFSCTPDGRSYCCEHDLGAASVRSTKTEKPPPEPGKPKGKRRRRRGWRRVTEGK
Active calls of the source: *; / = no result shown.

SMILES | FGF22 binding | Casp6 inh | UCH37 DUB inh | SIRT5 block | NSD2 inh
CCOC(=O)c1ccccc1NS(=O)(=O)c1ccc(OCC)cc1 | / | / | 2 | / | -2
CC(=O)NC1=NC(=O)/C(=C/c2cn(C(C)=O)nc2-c2ccccc2)S1 | 44* | 9 | / | 2 | 4
O=C(Nc1ccc(N2CCN(C(=O)c3cccs3)CC2)cc1)c1cccnc1 | 43* | 1 | 4 | 0 | 2
CC(C)(C)c1ccc(C(=O)OCCN2CCCCC2)cc1 | 0 | -7 | 5 | -6 | 6
COC(CN(C(=O)CCl)C(C(=O)NC1CCCC(C)C1C)c1ccc(C)cc1)OC (configuration not stated) | / | / | 22* | / | /
Cc1cc(C)cc(NC(=S)N(Cc2ccc(Br)cc2)Cc2ccc(C(=O)O)cc2)c1 | 43 | 7 | 2 | -3 | 5
CC1(C)CC(=O)C(N=Nc2ccc(F)cc2)=C(O)C1 | 0 | -1 | 8 | 30* | 26
C[C@@H]1CN([C@H](C)CO)C(=O)c2cc(NS(=O)(=O)c3ccccc3)ccc2O[C@@H](C)CCCCO[C@@H]1CN(C)Cc1ccc(C(F)(F)F)cc1 | / | -1 | / | 0 | /
C[C@H](CO)N1C[C@H](C)[C@@H](CN(C)C(=O)Nc2cccc3ccccc23)OCCCC[C@H](C)Oc2ccc(NS(=O)(=O)c3ccc(Cl)cc3)cc2C1=O | 0 | 0 | / | 8 | /
COC(=O)CCS(=O)(=O)c1ccc(Cl)cc1 | / | / | 5 | / | /
COc1ccccc1CCc1nnc(CCC(=O)NCCOc2cccnc2)o1 | 44* | -2 | 4 | 1 | -3
COc1ccc2c3c(n(C)c2c1)[C@H](CO)N(C(=O)c1ccccn1)CC31CCN(C(C)=O)CC1 | 0 | -1 | / | 1 | /
CCOC(=O)N1CCN(C(=O)C2CCN(S(=O)(=O)c3ccc(F)cc3)CC2)CC1 | 43* | -2 | 2 | -7 | 1
CC#CCOCC1CN(C)C(=O)O1 (configuration not stated) | 43* | -2 | / | / | -2
CCOC(=O)c1ccc(NC(=O)NC(C)C2CCCO2)cc1 (configuration not stated) | / | / | 2 | / | 0
O=C(Nc1nc(-c2ccc(S(=O)(=O)N3CCOCC3)cc2)cs1)c1ccccc1 | 44* | -2 | 0 | / | 1
CCC(CC)c1nnc(NC(=O)C2CCCO2)s1 (configuration not stated) | 43* | 1 | / | -2 | -1
Cc1ccc(SCC(=O)Nc2nccs2)cc1 | 43* | -1 | 1 | 2 | -4
O=C(Cn1cncn1)NCCCc1ccccc1 | 0 | 75* | 4 | / | -3
C(=Nc1nc2ccccc2[nH]1)c1cccs1 | / | / | 6 | / | /
CN(N=Cc1cc(Cl)ccc1O)C1=NS(=O)(=O)c2ccccc21 | / | / | -25 | / | /
CC(C)c1ccc(NC(=S)NCc2ccc3c(c2)OCO3)cc1 | 0 | / | 1 | 4 | 12
OCCCNC(=S)Nc1ccc(Oc2ccccc2)cc1 | 44* | -1 | 4 | 2 | 4
CCOc1cc(C=NNc2cccc(C(=O)O)c2)ccc1OC(=O)c1ccccc1 | / | / | 2 | / | /
CCOc1cc(/C=N/NC(=O)C(N)=O)cc(Br)c1O | 43* | -2 | / | 9 | 0
SMILES | FGF22 binding | Casp6 inh | UCH37 DUB inh | SIRT5 block | NSD2 inh
CCCN(C)C[C@H]1OCCCC[C@H](C)Oc2ccc(NS(=O)(=O)c3ccc(OC)cc3)cc2C(=O)N([C@H](C)CO)C[C@H]1C | 0 | -2 | / | 0 | /
C/C=C/c1cnc2c(c1)C(=O)N([C@@H](C)CO)C[C@H](C)[C@@H](CN(C)S(=O)(=O)c1ccccc1)O2 | 0 | 0 | / | -2 | /
O=C(N[C@@H]1CC[C@H](CCNS(=O)(=O)c2ccccc2)O[C@H]1CO)c1cnccn1 | 0 | 0 | / | 28* | /
O=C(O)CN1C(=O)/C(=C\c2cc(Br)ccc2OCc2ccc(Cl)cc2Cl)SC1=S | / | 86* | / | 6 | 3
COc1ccc(/C=C/C(=O)O)cc1S(=O)(=O)Nc1ccc2c(c1)OCO2 | 0 | 8 | 1 | -2 | 5
O=C(NN=Cc1cccc2ccccc12)C(=O)NN=Cc1cccc2ccccc12 | 0 | 0 | -10 | 1 | -3
Nc1ccc(C(=O)NN=Cc2c[nH]c3ccccc23)cc1 | / | / | 8 | / | /
COC(CN(C(=O)CCl)C(C(=O)NC1CCCCC1)c1ccc(Cl)cc1)OC (configuration not stated) | 0 | -1 | 1 | 6 | 5
C[C@H](CO)N1C[C@H](C)[C@@H](CN(C)Cc2cccc(C(=O)O)c2)Oc2cc(C#CCC3CCCC3)ccc2S1(=O)=O | 0 | / | / | 16* | /
N/C(Cc1nc(-c2ccc(Br)cc2)cs1)=N\O | 43* | -5 | / | -9 | -3
COc1cccc(C2NC(=S)NC(C)=C2C(=O)c2ccccc2)c1OC (configuration not stated) | 43* | -1 | 6 | 1 | 11
O=C(C[C@H]1C[C@H]2c3cc(NC(=O)Nc4ccccc4F)ccc3O[C@H]2[C@H](CO)O1)NC1CCCC1 | 0 | 4 | / | -3 | /
Nc1ccc(N2CCCCC2)c2nonc12 | 0 | 18 | 21* | 1 | 83*
Cc1ccc2c(c1)sc(C)[n+]2CCCS(=O)(=O)[O-] | 43* | 2 | 0 | 0 | -2
CNC[C@@H]1Oc2ccc(NC(=O)Cc3ccccc3)cc2C(=O)N([C@H](C)CO)C[C@@H]1C | 0 | -2 | / | -1 | /
Cc1ccc2c(cnn2C(=O)CCCC(=O)NCc2ccc(Cl)cc2)c1 | 0 | 1 | 1 | -7 | /
CCCS(=O)(=O)N1CCN(S(=O)(=O)c2ccccc2[N+](=O)[O-])CC1 | 43* | 1 | 0 | -1 | 0
CC1(Oc2cnc(Cl)c3ccccc23)CCN(Cc2ccc(OC(F)(F)F)cc2)C1 (configuration not stated) | 1 | 46* | / | 3 | 6
COc1ccc(Cc2c(-c3ccco3)nc3c(C)cc(Br)cn23)c(C)c1 | 0 | 39* | / | -1 | /
O=C1C2CCCCC2C(=O)N1Cc1ccccc1 (configuration not stated) | 43* | 1 | / | -14 | -1
